Test results as given in ChEMBL document CHEMBL1139306, “Design and synthesis of pyrazole derivatives as potent and selective inhibitors of tissue-nonspecific alkaline phosphatase (TNAP)” (Bioorg Med Chem Lett, 2009).

Target: T1, Alkaline phosphatase, tissue-nonspecific isozyme (Homo sapiens, UniProt P05186)
T1 sequence (P05186 whole entry): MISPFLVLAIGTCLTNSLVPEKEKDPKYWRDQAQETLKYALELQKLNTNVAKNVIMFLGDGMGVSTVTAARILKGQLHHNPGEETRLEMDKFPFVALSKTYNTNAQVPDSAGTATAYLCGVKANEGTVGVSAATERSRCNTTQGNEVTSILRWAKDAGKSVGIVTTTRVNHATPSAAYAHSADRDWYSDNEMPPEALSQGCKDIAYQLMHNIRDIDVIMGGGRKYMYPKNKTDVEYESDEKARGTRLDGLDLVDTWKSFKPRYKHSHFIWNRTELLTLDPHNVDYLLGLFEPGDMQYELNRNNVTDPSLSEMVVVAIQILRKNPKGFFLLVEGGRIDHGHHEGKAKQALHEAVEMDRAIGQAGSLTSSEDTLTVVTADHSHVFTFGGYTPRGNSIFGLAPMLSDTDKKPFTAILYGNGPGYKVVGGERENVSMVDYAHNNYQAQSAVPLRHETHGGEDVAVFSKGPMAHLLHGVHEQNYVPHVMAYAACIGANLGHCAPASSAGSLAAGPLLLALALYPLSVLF
Experiment: Inhibition of TNSALP
Outline: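 TNAP activity read on an EnVision plate reader in 100 mM diethanolamine-HCl, pH 9.8, with 1 mM MgCl₂, 20 μM ZnCl₂ and 50 μM CDP-star as substrate.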

IC50 [nM]	Compound
459	CC(C)CCNC(=O)c1cc(-c2ccc(Cl)cc2Cl)n[nH]1
574	O=C(c1cc(-c2ccc(Cl)cc2Cl)n[nH]1)N1CCOCC1
44	NNC(=O)c1cc(-c2ccc(Cl)cc2Cl)n[nH]1
56	O=C(NCCCO)c1cc(-c2cc(F)c(Cl)cc2Cl)n[nH]1
828	CN1CCN(C(=O)c2cc(-c3ccc(Cl)cc3Cl)n[nH]2)CC1
100	O=C(NCCO)c1cc(-c2cc(F)c(Cl)cc2Cl)n[nH]1
285	CCN(CC)C(=O)c1cc(-c2ccc(Cl)cc2Cl)n[nH]1
1450	O=C(c1cc(-c2ccc(Cl)cc2Cl)n[nH]1)N1CCCCCC1
398	CC(C)(C)NC(=O)c1cc(-c2ccc(Cl)cc2Cl)n[nH]1
82	CC(C)CNC(=O)c1cc(-c2ccc(Cl)cc2Cl)n[nH]1
4850	CC(C)NC(=O)c1cc(-c2cc(F)c(Cl)cc2Cl)n[nH]1
127	O=C(c1cc(-c2cc(F)c(Cl)cc2Cl)n[nH]1)N(CCO)CCO
35	O=C(NCCO)c1cc(-c2ccc(F)cc2F)n[nH]1
44	O=C(NCCO)c1cc(-c2ccc(Cl)cc2Cl)n[nH]1
324	CN(C)C(=O)c1cc(-c2cc(F)c(Cl)cc2Cl)n[nH]1
35	O=C(NCCCCO)c1cc(-c2ccc(Cl)cc2Cl)n[nH]1
488	CCN1CCN(C(=O)c2cc(-c3ccc(Cl)cc3Cl)n[nH]2)CC1
46	COCCNC(=O)c1cc(-c2ccc(Cl)cc2Cl)n[nH]1
51	CC(C)NC(=O)c1cc(-c2ccc(Cl)cc2Cl)n[nH]1
375	O=C(c1cc(-c2ccc(Cl)cc2Cl)n[nH]1)N1CCN(CCO)CC1
47	O=C(c1cc(-c2ccc(Cl)cc2Cl)n[nH]1)N(CCO)CCO
134	O=C(NCCO)c1cc(-c2cc(F)c(F)cc2F)n[nH]1
119	CN(C)C(=O)c1cc(-c2ccc(Cl)cc2Cl)n[nH]1
31	O=C(NCCCO)c1cc(-c2ccc(Cl)cc2Cl)n[nH]1

Target: Alkaline phosphatase, placental type (Homo sapiens, UniProt P05187)
Experiment: Inhibition of PLAP

Chain of Alkaline phosphatase, placental type (P05187 whole entry): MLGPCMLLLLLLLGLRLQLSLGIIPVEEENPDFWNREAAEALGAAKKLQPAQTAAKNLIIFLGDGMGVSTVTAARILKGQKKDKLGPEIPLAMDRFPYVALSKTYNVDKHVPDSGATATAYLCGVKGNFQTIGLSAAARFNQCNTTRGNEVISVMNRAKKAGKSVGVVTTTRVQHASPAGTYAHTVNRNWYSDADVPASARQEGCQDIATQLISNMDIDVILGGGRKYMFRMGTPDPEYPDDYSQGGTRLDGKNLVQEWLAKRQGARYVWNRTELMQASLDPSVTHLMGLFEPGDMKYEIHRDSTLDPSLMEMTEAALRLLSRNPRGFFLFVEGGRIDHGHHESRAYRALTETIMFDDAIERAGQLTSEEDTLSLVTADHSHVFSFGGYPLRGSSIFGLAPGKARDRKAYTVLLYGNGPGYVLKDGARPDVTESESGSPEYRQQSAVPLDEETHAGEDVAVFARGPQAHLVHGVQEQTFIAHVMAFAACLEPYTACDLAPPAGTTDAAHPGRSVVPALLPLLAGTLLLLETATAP

IC50 [nM]	Compound
> 10000	O=C(NCCO)c1cc(-c2ccc(Cl)c(Cl)c2Cl)n[nH]1

Target: Glyceraldehyde-3-phosphate dehydrogenase (Homo sapiens, UniProt P04406)
Experiment: Inhibition of GAPDH

Chain of Glyceraldehyde-3-phosphate dehydrogenase (P04406 whole entry): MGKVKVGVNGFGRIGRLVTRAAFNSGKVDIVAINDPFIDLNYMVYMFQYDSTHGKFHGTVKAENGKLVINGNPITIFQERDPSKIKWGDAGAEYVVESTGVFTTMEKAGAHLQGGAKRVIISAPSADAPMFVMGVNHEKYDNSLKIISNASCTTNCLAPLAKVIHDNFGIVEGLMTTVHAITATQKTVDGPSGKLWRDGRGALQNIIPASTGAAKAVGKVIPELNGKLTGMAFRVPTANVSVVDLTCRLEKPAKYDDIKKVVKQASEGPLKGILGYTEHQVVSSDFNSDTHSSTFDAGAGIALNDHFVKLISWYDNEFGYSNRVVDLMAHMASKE

IC50 [nM]	Compound
> 10000	O=C(NCCO)c1cc(-c2ccc(Cl)c(Cl)c2Cl)n[nH]1

Tested on: not listed separately
Experiment: Selectivity of TNSALP over PLAP

fold change (FC)	Compound
2000	O=C(NCCO)c1cc(-c2ccc(Cl)c(Cl)c2Cl)n[nH]1

Tested on: not listed separately
Experiment: Selectivity of TNSALP over GAPDH

fold change (FC)	Compound
2000	O=C(NCCO)c1cc(-c2ccc(Cl)c(Cl)c2Cl)n[nH]1
